Measured values gathered from unrelated publications.
Observed: metabolic stability
Medium: liver microsomes

SMILES	host	tested at	time	pH	compound remaining
N#Cc1ccc(C[C@@H](NC(=O)Nc2ccc([N+](=O)[O-])cc2)C(=O)NCC2(c3ccccc3)CC2)cc1	rat	10 µM	30 min	pH 7.4	> 20%
Cc1ccc2c(c1)nc(/C=C/c1cccc3cccnc13)n2-c1ccccc1	rat	1.5 µM	0 h		100%
CCCn1nc(C(=O)N(C)C)c2c1CCC(NCc1ccc(F)cc1)C2 (centres unmarked)	mouse	10 µM	1 h		< 25%
Cc1ccc2c(c1)nc(CCc1cccc3cccnc13)n2-c1ccccc1	rat	1.5 µM	30 min		0.13%
Cc1ncsc1-c1ccc(CNC(=O)[C@@H]2C[C@@H](O)CN2C(=O)[C@@H](NC(=O)CCCCCCCCCCNC(=O)O[C@H]2C[C@@H](C)C=C3C=C[C@H](C)[C@H](CC[C@@H]4C[C@@H](O)CC(=O)O4)[C@H]32)C(C)(C)C)cc1	mouse	1 µM	45 min	pH 7.4	1.42%
O=C(Nc1ccc(S(=O)(=O)N2CCC(Cl)CC2)cc1)c1ccc([N+](=O)[O-])o1	mouse	1 µM	1 h	pH 7.4	0.02%
[O-][S+](CCN1CCCN(CC(O)Cc2ccccc2)CC1)C(c1ccc(F)cc1)c1ccc(F)cc1 (centres unmarked)	rat	10 µM	1 h	pH 7.4	0%
CCCn1nc(C(=O)N2CCCCC2)c2c1CCC(N(C)Cc1ccc(F)cc1)C2 (centres unmarked)	mouse	10 µM	1 h		0%
CS(=O)(=O)c1ccc(-c2cnc(N)c(-c3ccc(C(F)(F)F)nc3)c2)cc1	male CD-1 mouse	1 µM	30 min		> 99%
CCCn1nc(C(=O)N2CCCCC2)c2c1CCC(N1CCc3ccccc3C1)C2 (centres unmarked)	mouse	10 µM	1 h		< 25%
N#Cc1ccc(C[C@H](NC(=O)Nc2ccc(F)cc2)C(=O)NCC2(c3ccc(OC(F)(F)F)cc3)CC2)cc1	rat	10 µM	30 min	pH 7.4	> 80%
